# An excerpt weighted towards active compounds, which were near 2.3% of everything screened.
# TRPC6 activator: mouse TRPC6 channel activation | Q61143 | HEK293-TRPC6 membrane potential dye fluorescence; active compounds read high | B-score at 10 µM | 310,000 compounds, 0.13% hits | AID 2550;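 active = B-score of the integrated fluorescence ratio above library mean plus 3 SD, and starting fluorescence ratio within library mean plus 5 SD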;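 note: higher score means more depolarization so channel activation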
# CR mimetic SO: lowers age-related superoxide in aged yeast cells; S. cerevisiae aged cells, superoxide DHE fluorescence; active compounds read low; superoxide response (% of plate mean), % at 10 µM; 330,000 compounds, 0.18% hits;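 active = superoxide response under a set limit, about three screen SD below normal, cut at about 65% in these data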;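 note: yeast aged for seven days with compound at 30 °C before DHE staining; 100% = average MFI of all compound-treated wells on the plate with controls excluded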
# TRPC4 inh: TRPC4 (mouse) channel inhibition; HEK293 TRPC4beta/mu-opioid, DAMGO-evoked Fluo4 calcium flux; active compounds read low; B-score at 10 µM; 300,000 compounds, 0.39% hits;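 active = B-score over 3 SD under the library average, no early fluorescence shift, positive overall ratio signal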
#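 test system = HEK293 cells with stable TRPC4beta plus mu-opioid receptor expression | detection = Fluo4 Ca2+ flux fluorescence | read-out = integrated fluorescence ratio relative to baseline, converted to per-well B score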
# TRPC6 inh: blocks the mouse TRPC6 cation channel; HEK293-TRPC6, membrane potential dye, ACh-evoked depolarization; active compounds read low; 310,000 compounds, 1.1% hits; AID 2553; Q61143; B-score at 10 µM;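 active = B-score under library mean minus 3 SD, initial fluorescence not abnormally high, positive integrated signal ratio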;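 note: B-score derived from integrated fluorescence ratio over the kinetic read; more negative B-score means stronger inhibition of depolarization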
# TRPC4 act: activators of mouse TRPC4 channel; Q9QUQ5; HEK293 TRPC4beta/mu-opioid, Fluo4 calcium fluorescence; active compounds read high; 310,000 compounds, 0.49% hits; B-score at 10 µM;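 active = B-score above 5 SD of library B-scores, and initial fluorescence ratio not above library mean plus 5 SD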;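 note: positive B-score marks a calcium rise read as TRPC4 activation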
#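 Test system: HEK293 cells stably co-expressing mouse TRPC4beta and mu-opioid receptor | Schedule: Fluo4 dye loading 45 min at room temperature, 110 s recording | Measured by: Kinetic Fluo4 calcium fluorescence, 5 s baseline at 1 Hz | Evaluation: B score of integrated ratio | Controls: Buffer (low) and maximal DAMGO (high)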
# TRPC4 potent: allosteric potentiators of mouse TRPC4 channel. 310,000 compounds, 0.42% hits. HEK293 TRPC4beta/mu-opioid, DAMGO EC20, Fluo-4 Ca2+ flux; active compounds read high. Q9QUQ5. AID 2227. B-score at 10 µM;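 active = B-score of calcium response area above 5 SD of library B-scores, with initial fluorescence ratio within 5 SD of library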;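 note: B-score of integrated fluorescence ratio over time as area under calcium response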
# TRPC4 sel inh 2: second check of whether TRPC6 inhibitors also affect mouse TRPC4; shares compounds with TRPC6 inh; HEK293 TRPC4/MOR, membrane potential dye fluorescence; channel activated by saturating DAMGO dose; inhibition, % at 10 µM; 920 compounds, 42% hits; AID 2776;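 active = compounds whose fluorescence signal differed from control wells by over 3 SD, either direction, in both duplicate plates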
# TRPC4 spec: mouse TRPC4 off-target activity of TRPC6 inhibitors. AID 2777. shares compounds with TRPC6 inh. 920 compounds, 61% hits. activity change, negative = inhibition, % at 10 µM. HEK293 TRPC4/mu-opioid, membrane potential fluorescence;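 active = rise or fall in signal beyond 3 SD of buffer-only wells in both replicate plates, either sign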;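 note: integrated kinetic ratio of fluorescence range over baseline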
# HEK293 MPD ctr 2: parental HEK293 nonspecific activity of TRPC6 inhibitors, second screen; parental HEK293 membrane potential dye fluorescence; maximal acetylcholine challenge after compound addition; 920 compounds, 31% hits; shares compounds with TRPC6 inh; signal change vs control, % at 10 µM;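 active = membrane potential signal moving either way by over 3 SD of the maximum-effect control, in both duplicate plates, meaning non-specific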
# HEK293 counter: counter-screen for TRPC6 inhibitors: effect in parental HEK293 cells | membrane potential signal change, % at 10 µM | parental HEK293 membrane potential dye fluorescence | shares compounds with TRPC6 inh | 920 compounds, 60% hits;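 active = membrane potential signal shifting up or down by more than 3 SD of buffer-only wells, on both duplicate plates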
# TRPC6 inh conf: mouse TRPC6 inhibitor confirmation. shares compounds with TRPC6 inh. HEK293-TRPC6, membrane potential dye, ACh-evoked depolarization. inhibition, % at 10 µM. 3,300 compounds, 43% hits. AID 488960;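 active = fluorescence ratio falls more than 5 SD below the full-stimulation control mean, in both duplicate runs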;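 note: integrated fluorescence ratio of peak minus minimum over baseline after agonist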
# TRPC6 act conf: mouse TRPC6 activator confirmation; shares compounds with TRPC6 inh; HEK293-TRPC6 membrane potential dye fluorescence, FDSS; activation, % at 10 µM; 2,800 compounds, 11% hits; AID 488961;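 active = ratio signal rise beyond 5 SD above unstimulated control wells' mean, seen in both duplicate runs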;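 note: plate controls were buffer EC0 wells for no effect and acetylcholine ECmax response for full effect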
# Active calls of the source: *; i = inactive; · = no result given.
SMILES,TRPC6 activator,CR mimetic SO,TRPC4 inh,TRPC6 inh,TRPC4 act,TRPC4 potent,others
C[N+]1(C)C2CC[C@H]1CC(OC(=O)C(CO)c1ccccc1)C2 (some centres not stated),·,94,·,·,·,·,
NS(=O)(=O)OC(CCc1ccccc1)C(Cl)(Cl)Cl (configuration not stated),i,105,i,i,i,12*,
C#CC[N+]1(C)[C@@H]2CC[C@H]1CC(OC(=O)C(CO)c1ccccc1)C2 (some centres not stated),i,100,i,-11*,i,i,TRPC4 sel inh 2=i;TRPC4 spec=i;HEK293 MPD ctr 2=-21%*;HEK293 counter=i;TRPC6 inh conf=94%*;TRPC6 act conf=i
COc1cc(C(=S)N2CCOCC2)cc(OC)c1OC(=O)Cc1ccccc1,i,131,i,i,i,i,
FC(F)(F)c1ccc(CN2CCNCC2)cc1,i,80,i,i,i,17*,
COC(=O)[C@@H](c1ccccc1)C1CCCCN1 (some centres not stated),·,120,·,·,·,·,
C[N+]1(C)CCC(OC(=O)C(c2ccccc2)c2ccccc2)CC1,i,103,i,-7.3*,i,i,TRPC4 sel inh 2=i;TRPC4 spec=i;HEK293 MPD ctr 2=-18%*;HEK293 counter=i;TRPC6 inh conf=91%*;TRPC6 act conf=i
O[C@@H]1CCCN2CCc3c([nH]c4ccccc34)[C@H]12,i,110,i,i,i,i,
CC(=O)O[C@H]1C(=O)[C@@]2(C)C([C@H](OC(=O)c3ccccc3)[C@]3(O)C[C@H](OC(=O)[C@H](O)[C@@H](NC(=O)Cc4ccccc4)c4ccccc4)C(C)=C1C3(C)C)[C@]1(OC(C)=O)CO[C@@H]1C[C@@H]2O (some centres not stated),i,101,i,i,i,i,
CC1(C)CN=C(Nc2ccccc2C(F)(F)F)S1,i,105,i,i,i,i,
C[N+]1(C)C2CC(OC(=O)[C@H](CO)c3ccccc3)CC1C1OC12 (some centres not stated),·,83,·,·,·,·,
Cc1ccc2c(c1)C1CN(C)CCC1N2C(=O)c1cn(-c2ccccc2)nc1-c1ccccc1 (configuration not stated),i,94,i,i,i,23*,
O=C1NC(=O)C(Sc2ccccc2[N+](=O)[O-])C(=O)N1,i,104,i,i,i,i,
COc1ccc(CNCCc2c[nH]c3ccccc23)c(OC)c1OC,i,105,i,i,i,i,
O=C1CC(N2CC=C(c3ccccc3)CC2)C(=O)N1c1ccc(F)cc1 (configuration not stated),i,92,i,i,i,i,
CC(C)Cc1nc(N2CCNCC2)c(C#N)c2c1CCC2,i,97,i,-10*,i,i,TRPC4 sel inh 2=34%*;TRPC4 spec=6.0%*;HEK293 MPD ctr 2=i;HEK293 counter=14%*;TRPC6 inh conf=72%*;TRPC6 act conf=i
c1ccc(Nc2ccc(Nc3ccccc3)cc2)cc1,·,78,·,·,·,·,
Cc1ccc(-c2nc(N(C)C3CCN(C)CC3)c3ccccc3n2)cc1,i,107,i,i,i,24*,
CCN(CC(=O)Nc1ccc(NC(C)=O)cc1)C(=O)CSC(c1ccccc1)c1ccccc1,·,86,·,·,·,·,
O=c1[nH]c(=S)n(-c2ccc(Cl)cc2)c(O)c1/C=N/N1CCOCC1,i,110,i,i,i,i,
Fc1ccccc1CCNCc1cccc2ccccc12,i,101,i,i,i,i,
Cc1ccc(C[n+]2c(-c3ccc(C)cc3)cc(-c3ccc(C)cc3)cc2-c2ccc(C)cc2)cc1,i,95,i,-7*,160*,i,TRPC4 sel inh 2=56%*;TRPC4 spec=-16%*;HEK293 MPD ctr 2=i;HEK293 counter=-196%*;TRPC6 inh conf=81%*;TRPC6 act conf=i
Nc1ccccc1-[n+]1c(-c2ccccc2)cc(-c2ccccc2)cc1-c1ccccc1,i,94,i,i,i,25*,
Cc1ccc2c(c1)CNc1ccccc1O2,i,95,i,i,i,i,
CCN(CC)c1ccc(C=C2C(=O)NC(=S)NC2=O)cc1,i,99,i,i,i,i,
SMILES,TRPC6 activator,CR mimetic SO,TRPC4 inh,TRPC6 inh,TRPC4 act,TRPC4 potent,others
C[N+]1(C)[C@@H]2CC[C@H]1CC(OC(=O)[C@@H](CO)c1ccccc1)C2 (some centres not stated),i,85,i,-7.7*,i,i,TRPC4 sel inh 2=i;TRPC4 spec=i;HEK293 MPD ctr 2=-38%*;HEK293 counter=i;TRPC6 inh conf=96%*;TRPC6 act conf=i
CC(Cc1ccccc1Sc1ccc(O)cc1)N(C)C (configuration not stated),i,102,i,-6.6*,i,i,TRPC4 sel inh 2=41%*;TRPC4 spec=43%*;HEK293 MPD ctr 2=i;HEK293 counter=4.2%*;TRPC6 inh conf=i;TRPC6 act conf=i
NCCc1ccccn1,i,94,i,i,i,i,
CCOc1cc(CNCCc2c[nH]c3ccccc23)cc(Cl)c1OC,i,104,i,i,159*,i,
O=C(NC1CC2CCCC(C1)N2)c1ccccc1 (configuration not stated),i,106,i,i,i,i,
CC/C(=N\N1CCCCC1)c1c(O)[nH]c(=O)[nH]c1=O,i,93,i,i,i,i,
O=C(Nc1ccc(C(F)(F)F)cc1)OC1CN2CCC1CC2 (configuration not stated),i,108,i,i,i,i,
Cc1ccccc1CCNCc1cc2cccc(C)c2[nH]c1=O,i,100,i,-11*,i,i,TRPC4 sel inh 2=16%*;TRPC4 spec=i;HEK293 MPD ctr 2=i;HEK293 counter=0.1%*;TRPC6 inh conf=94%*;TRPC6 act conf=i
Cn1cnc(CCN)c1,i,98,i,i,143*,i,
O=C(COc1ccc(Cl)cc1Cl)N1CCN(C/C=C/c2ccccc2)CC1,i,106,i,i,i,13*,
COc1ccc(OC)c(NP(=O)(Oc2ccc(Cl)cc2)Oc2ccc(Cl)cc2)c1,i,96,i,i,i,i,
